The values below come from ChEMBL document CHEMBL3286193, “Discovery of a series of 2,5-diaminopyrimidine covalent irreversible inhibitors of Bruton's tyrosine kinase with in vivo antitumor activity” (J Med Chem, 2014).

≈ marks a conversion by molar mass, not a printed value. Calls of active or inactive are those of the source. The calls are words filed in the database; no cut-off is given here.

Data set [1] deals with Tyrosine-protein kinase TXK (Homo sapiens, UniProt P42681). The data set is described as follows: Inhibition of Rlk (unknown origin) after 1 hr by HTRF assay. The method in brief: (§1)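 Recombinant kinases tested by HTRF KinEase protocol. Enzyme preincubated with inhibitor for a fixed 10 min. IC50 values are means of duplicates.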
Data set [2] relates to WSU-DLCL2. The data set is described as follows: Cytotoxicity against human WSU-DLCL2 cells assessed as growth inhibition at 1 to 10 uM after 72 hrs by CellTiter-Glo luminescent cell viability assay. In kind it is functional, cell-based. On the technique in general: Cellular ATP, detected with luciferase, serves as a proxy for viable cell number.
The subject of data set [3] is JVM-3. The data set is described as follows: Cytotoxicity against human JVM-3 cells assessed as growth inhibition at 1 to 10 uM after 72 hrs by CellTiter-Glo luminescent cell viability assay. Type of data set: functional, cell-based.
Data set [4] can be described thus: Antitumor activity against human DOHH2 cells xenografted in CB17 SCID mouse assessed as tumor growth inhibition at 10 mg/kg, iv qd administered for 14 days measured over 14 days of compound treatment relative to vehicle-treated control. The note with it: DOHH-2, iv, 336 h, read-out: TGI. In general terms: Xenograft models place foreign cells or tissue in a host animal.

A short description of data set [5]: Half life in mouse liver microsomes by LC-MS/MS analysis. Type of data set: ADME. The method in brief:
(§2)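 Liver microsomes incubated with compound and NADPH at 37 °C. Samples taken at several time points, centrifuged, and supernatants analyzed by LC−MS/MS. t1/2 and CL calculated by first-order kinetics. Testosterone, propranolol and clozapine served as positive controls.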
(In general: Liver microsomes are a subcellular fraction often used to study metabolism.)

The nature of data set [6]: Clearance in mouse liver microsomes by LC-MS/MS analysis. Type of data set: ADME. To be noted: read-out: CLH. An outline of the steps: as §2
Data set [7] can be described thus: Cytotoxicity against human SU-DHL6 cells assessed as growth inhibition after 72 hrs by CellTiter-Glo luminescent cell viability assay. Type of data set: functional, SU-DHL-6. To be noted: Homo sapiens, SU-DHL-6, 72 h. An outline of the steps:
(§3)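 Lymphoma cells seeded at 5000 cells/well, incubated 24 h, then exposed to compounds for 72 h. Viability read by CellTiter-Glo luminescence. GI50 from dose−response curves, mean of two or three independent experiments in triplicate.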

Data set [8] addresses Tyrosine-protein kinase JAK2 (Homo sapiens) (UniProt O60674). As to the kind of experiment: Inhibition of JAK2 (unknown origin) at 0.5 uM by [33P]-ATP filter binding assay. An outline of the steps:
(§4)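 Kinase panel of 18 enzymes; inhibition tested at 0.5 μM. Values are means of duplicates.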

Data set [9] has as its target T1, Tyrosine-protein kinase BTK (Homo sapiens, UniProt Q06187). As to the kind of experiment: Irreversible inhibition of Btk phosphorylation at Tyr551 in human Ramos cells at 1 uM incubated for 1 hr followed by compound washout with fresh media measured after 2 hrs by Western blot analysis. In kind it is cell-based. An outline of the steps: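 Ramos cells (5 × 10⁵) seeded overnight, treated with compound 1 h, then washed out with fresh media for 2 h. Cells stimulated with goat anti-human IgM for 3−5 min, lysed by boiling in SDS buffer, and Btk Tyr551 phosphorylation assessed by Western blot.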

Data set [10] concerns the target T1, Tyrosine-protein kinase BTK. As to the kind of experiment: Binding affinity to Btk kinase domain (387 to 659) (unknown origin) assessed as compound-protein covalent adduct formation at Cys481 residue at 1:3 protein to compound molar ratio incubated for 3 hrs at 0 degC followed by overnight incubation with trypsin at 37 degC by LC-MS analysis. The method in brief: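 Covalent Btk kinase-domain adduct digested with trypsin. Resulting peptide fragments analyzed by mass spectrometry to locate the modified residue.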

Data set [11] deals with Tyrosine-protein kinase JAK3 (Homo sapiens, UniProt P52333). As to the kind of experiment: Inhibition of Jak3 (unknown origin) after 1 hr by HTRF assay. The method in brief:
as §1

The subject of data set [12] is SU-DHL10. The data set is described as follows: Cytotoxicity against human SU-DHL10 cells assessed as growth inhibition at 1 to 10 uM after 72 hrs by CellTiter-Glo luminescent cell viability assay. In kind it is functional, cell-based.
The species named for data set [13] is Homo sapiens. As to the kind of experiment: Inhibition of VEGFR (unknown origin) at 0.5 uM by [33P]-ATP filter binding assay. An outline of the steps:
as §4

In data set [14] the test system is DOHH-2. The data set is described as follows: Antitumor activity against human DOHH2 cells xenografted in iv dosed CB17 SCID mouse assessed as tumor growth inhibition administered as qd for 14 days measured over 14 days of compound treatment. In kind it is functional, organism-based.
A short description of data set [15]: Solubility of the compound in FaSSIF. Type of data set: ADME.
Data set [16] addresses Tyrosine-protein kinase Tec (Homo sapiens, UniProt P42680). The data set is described as follows: Inhibition of Tec (unknown origin) after 1 hr by HTRF assay. An outline of the steps: as §1
The target of data set [17] is Tyrosine-protein kinase SYK (Homo sapiens) (UniProt P43405). As to the kind of experiment: Inhibition of SYK (unknown origin) at 0.5 uM by [33P]-ATP filter binding assay. An outline of the steps: as §4
A short description of data set [18]: Cytotoxicity against human DOHH2 cells assessed as growth inhibition after 72 hrs by CellTiter-Glo luminescent cell viability assay. The note with it: Homo sapiens, DOHH-2, 72 h. Type of data set: functional, DOHH-2. An outline of the steps: as §3
Data set [19] has as its target Receptor tyrosine-protein kinase erbB-2 (Homo sapiens, UniProt P04626). The data set is described as follows: Inhibition of HER2 (unknown origin) after 1 hr by HTRF assay. The method in brief: as §1
For data set [20], the target named is Protein kinase C alpha type (Homo sapiens) (UniProt P17252). As to the kind of experiment: Inhibition of PKC-alpha (unknown origin) at 0.5 uM by [33P]-ATP filter binding assay. The method in brief:
as §4

For data set [21], the target named is Receptor tyrosine-protein kinase erbB-4 (Homo sapiens, UniProt Q15303). As to the kind of experiment: Inhibition of HER4 (unknown origin) at 0.5 uM by [33P]-ATP filter binding assay. An outline of the steps: as §4

As a reminder, the IC50 is the concentration at which inhibition is half-maximal. Read a high IC50 as a need for much substance. The half-life is how long it takes for the measured level to halve. As a reminder, the GI50 is the concentration giving 50% growth inhibition. As usually defined, the solubility is how much of the substance goes into solution per volume.

T1 sequence (Q06187 whole entry): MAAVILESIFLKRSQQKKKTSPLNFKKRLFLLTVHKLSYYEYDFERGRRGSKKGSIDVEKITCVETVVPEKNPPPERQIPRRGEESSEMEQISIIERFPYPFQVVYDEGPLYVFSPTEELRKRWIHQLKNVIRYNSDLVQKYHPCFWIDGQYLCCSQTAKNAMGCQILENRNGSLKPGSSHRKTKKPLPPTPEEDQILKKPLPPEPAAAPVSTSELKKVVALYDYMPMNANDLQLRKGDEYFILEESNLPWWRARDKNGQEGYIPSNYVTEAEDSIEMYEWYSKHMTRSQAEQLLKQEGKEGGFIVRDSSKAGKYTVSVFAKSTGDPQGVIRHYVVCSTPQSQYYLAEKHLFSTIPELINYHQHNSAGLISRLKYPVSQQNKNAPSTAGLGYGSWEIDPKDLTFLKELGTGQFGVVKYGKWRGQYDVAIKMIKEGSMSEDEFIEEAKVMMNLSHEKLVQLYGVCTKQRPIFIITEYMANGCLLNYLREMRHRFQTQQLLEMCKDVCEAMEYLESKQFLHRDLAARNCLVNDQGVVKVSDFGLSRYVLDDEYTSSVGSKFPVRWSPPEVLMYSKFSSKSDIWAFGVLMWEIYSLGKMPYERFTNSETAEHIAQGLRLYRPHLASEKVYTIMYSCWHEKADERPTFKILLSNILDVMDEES
Tyrosine-protein kinase JAK3, sequence (P52333 whole entry): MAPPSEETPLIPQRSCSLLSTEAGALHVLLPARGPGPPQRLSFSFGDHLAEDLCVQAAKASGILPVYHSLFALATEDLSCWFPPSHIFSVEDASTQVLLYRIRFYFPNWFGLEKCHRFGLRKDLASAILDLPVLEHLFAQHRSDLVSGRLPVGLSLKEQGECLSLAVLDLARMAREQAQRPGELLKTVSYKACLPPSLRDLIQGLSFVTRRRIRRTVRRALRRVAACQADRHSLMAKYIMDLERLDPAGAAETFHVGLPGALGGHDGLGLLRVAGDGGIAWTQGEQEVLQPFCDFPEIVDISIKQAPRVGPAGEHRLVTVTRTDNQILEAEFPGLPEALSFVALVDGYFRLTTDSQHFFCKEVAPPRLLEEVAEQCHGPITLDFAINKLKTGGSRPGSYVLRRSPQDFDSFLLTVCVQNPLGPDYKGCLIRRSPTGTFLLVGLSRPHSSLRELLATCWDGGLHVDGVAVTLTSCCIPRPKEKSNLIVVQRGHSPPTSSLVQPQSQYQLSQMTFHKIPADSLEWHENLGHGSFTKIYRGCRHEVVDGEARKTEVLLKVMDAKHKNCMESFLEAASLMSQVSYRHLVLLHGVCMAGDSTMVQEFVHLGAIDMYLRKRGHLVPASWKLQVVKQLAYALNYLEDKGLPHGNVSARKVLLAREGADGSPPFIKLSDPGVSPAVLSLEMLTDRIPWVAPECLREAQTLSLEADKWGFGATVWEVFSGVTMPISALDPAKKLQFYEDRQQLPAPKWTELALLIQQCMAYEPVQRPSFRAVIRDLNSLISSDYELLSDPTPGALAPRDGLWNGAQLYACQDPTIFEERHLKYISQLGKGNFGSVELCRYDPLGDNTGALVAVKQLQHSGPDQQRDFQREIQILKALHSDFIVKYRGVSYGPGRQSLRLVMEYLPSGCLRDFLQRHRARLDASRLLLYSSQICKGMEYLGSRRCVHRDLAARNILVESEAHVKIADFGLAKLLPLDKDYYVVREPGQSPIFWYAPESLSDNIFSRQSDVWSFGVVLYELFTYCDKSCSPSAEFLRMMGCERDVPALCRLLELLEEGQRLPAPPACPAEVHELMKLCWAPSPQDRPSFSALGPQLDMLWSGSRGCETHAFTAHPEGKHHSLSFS
Tyrosine-protein kinase Tec, sequence (P42680 whole entry): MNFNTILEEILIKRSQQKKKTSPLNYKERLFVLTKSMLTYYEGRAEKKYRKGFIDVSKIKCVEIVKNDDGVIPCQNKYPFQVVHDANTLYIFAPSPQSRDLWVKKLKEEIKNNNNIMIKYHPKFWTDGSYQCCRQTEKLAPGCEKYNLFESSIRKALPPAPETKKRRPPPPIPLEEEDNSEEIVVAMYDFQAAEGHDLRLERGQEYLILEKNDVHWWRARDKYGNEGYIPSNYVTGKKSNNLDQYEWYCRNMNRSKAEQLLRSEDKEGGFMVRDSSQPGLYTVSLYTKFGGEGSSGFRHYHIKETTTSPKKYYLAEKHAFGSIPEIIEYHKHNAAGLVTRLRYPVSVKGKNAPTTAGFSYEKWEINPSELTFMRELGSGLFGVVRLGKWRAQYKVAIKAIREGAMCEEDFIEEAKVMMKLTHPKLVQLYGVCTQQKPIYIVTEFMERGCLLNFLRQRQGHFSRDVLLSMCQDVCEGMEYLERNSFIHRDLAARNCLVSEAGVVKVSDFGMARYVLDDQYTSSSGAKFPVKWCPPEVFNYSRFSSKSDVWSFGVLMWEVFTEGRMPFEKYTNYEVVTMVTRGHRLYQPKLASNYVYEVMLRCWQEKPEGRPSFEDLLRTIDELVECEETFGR
Receptor tyrosine-protein kinase erbB-2, sequence (P04626 whole entry): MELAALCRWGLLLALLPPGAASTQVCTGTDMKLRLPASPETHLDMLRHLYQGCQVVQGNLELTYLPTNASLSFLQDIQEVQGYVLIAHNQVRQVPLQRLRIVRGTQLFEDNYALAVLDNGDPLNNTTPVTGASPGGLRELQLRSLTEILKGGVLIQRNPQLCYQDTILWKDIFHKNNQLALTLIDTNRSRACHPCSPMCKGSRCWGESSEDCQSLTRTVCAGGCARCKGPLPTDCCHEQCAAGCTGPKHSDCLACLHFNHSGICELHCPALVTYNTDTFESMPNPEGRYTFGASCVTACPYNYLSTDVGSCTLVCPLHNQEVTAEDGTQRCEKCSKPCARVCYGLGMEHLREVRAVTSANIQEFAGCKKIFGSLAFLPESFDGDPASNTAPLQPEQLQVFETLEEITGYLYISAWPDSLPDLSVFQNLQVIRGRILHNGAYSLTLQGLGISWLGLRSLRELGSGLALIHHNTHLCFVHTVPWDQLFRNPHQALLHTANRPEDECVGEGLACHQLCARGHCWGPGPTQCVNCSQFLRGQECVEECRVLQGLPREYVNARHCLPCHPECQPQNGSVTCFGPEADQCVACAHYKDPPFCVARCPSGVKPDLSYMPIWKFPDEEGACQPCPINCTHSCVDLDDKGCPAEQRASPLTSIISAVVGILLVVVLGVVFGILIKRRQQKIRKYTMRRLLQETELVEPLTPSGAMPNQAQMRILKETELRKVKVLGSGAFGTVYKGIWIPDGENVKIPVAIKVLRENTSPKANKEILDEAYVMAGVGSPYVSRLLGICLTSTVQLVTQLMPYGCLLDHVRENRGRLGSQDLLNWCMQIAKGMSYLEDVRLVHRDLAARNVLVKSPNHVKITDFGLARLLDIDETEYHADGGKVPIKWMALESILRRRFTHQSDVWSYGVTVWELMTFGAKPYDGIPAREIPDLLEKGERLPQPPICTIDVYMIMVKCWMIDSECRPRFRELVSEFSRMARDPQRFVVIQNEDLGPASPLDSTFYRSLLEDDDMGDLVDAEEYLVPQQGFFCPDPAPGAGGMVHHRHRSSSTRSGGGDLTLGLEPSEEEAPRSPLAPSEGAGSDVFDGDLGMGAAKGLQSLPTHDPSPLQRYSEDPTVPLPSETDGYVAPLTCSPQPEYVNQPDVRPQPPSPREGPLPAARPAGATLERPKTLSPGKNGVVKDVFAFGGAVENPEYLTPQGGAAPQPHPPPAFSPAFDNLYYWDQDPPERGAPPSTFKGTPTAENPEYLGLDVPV
Tyrosine-protein kinase TXK, sequence (P42681 whole entry): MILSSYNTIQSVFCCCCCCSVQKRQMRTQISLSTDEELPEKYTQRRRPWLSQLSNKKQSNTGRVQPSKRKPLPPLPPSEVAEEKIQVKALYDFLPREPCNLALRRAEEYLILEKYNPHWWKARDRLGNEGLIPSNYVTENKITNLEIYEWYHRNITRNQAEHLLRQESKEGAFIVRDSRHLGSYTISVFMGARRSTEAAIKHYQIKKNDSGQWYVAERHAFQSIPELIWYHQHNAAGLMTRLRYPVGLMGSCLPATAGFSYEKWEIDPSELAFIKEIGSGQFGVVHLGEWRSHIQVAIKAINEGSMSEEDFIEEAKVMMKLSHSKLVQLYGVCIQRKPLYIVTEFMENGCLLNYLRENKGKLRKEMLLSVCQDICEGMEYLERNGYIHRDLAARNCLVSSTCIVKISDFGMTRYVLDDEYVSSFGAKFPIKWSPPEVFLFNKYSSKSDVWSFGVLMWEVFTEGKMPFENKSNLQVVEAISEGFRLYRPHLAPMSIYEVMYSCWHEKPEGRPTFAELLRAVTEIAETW

With `C=CC(=O)Nc1cccc(Nc2ncc(NC(=O)c3cc(NC(=O)c4cccc(C(F)(F)F)c4)ccc3C)cn2)c1`, the IC50 in data set [1] came out at 1.9 nM; in [11] it was 2680 nM; in data set [16], 8.2 nM; in data set [19] it was 19 nM. For the same molecule, the “growth inhibition (GI)” value in data set [2], in data set [3] and in [12] was “Active” each time. In addition, in data set [4], the inhibition in vivo at 10 mg/kg is 60%. The half-life in data set [5] is 38.4 min. In addition, the microsomal CLint in data set [6] stood at 25.7 µL/min/mg. For the same molecule, the GI50 in [7] stood at 38 nM; in data set [18] it was 73 nM. Further, the inhibition result in data set [8], in [9], in data set [13] and in data set [21] was “Active” throughout. The outcome in data set [10] was Active. Further, the “growth inhibition (GI)” value in [14] was “Dose-dependent effect”. The same molecule showed a solubility in data set [15] of 7.02 µM (≈ 3.93 µg/mL). In addition, the inhibition entry in [17] and in [20] was “inactive” each time.
